Several values for one entry are separate records, joined by “and”; a condition that tells them apart may be missing. Equal entries are not always repeated. Among all 220,000 compounds or so, about 990 (0.45%) were called active.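 The calls were made as follows: active = inhibition over about 50% at 20 µM in the single-dose screen (limit read from the data); inactive = the rest.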 This excerpt belongs to a sample that is enriched for actives. Some compounds were tested as several samples or in several runs, with calls that do not always agree.

Runt-related transcription factor 1 (Homo sapiens) + Core-binding factor subunit beta (Homo sapiens), sequence (Q01196 whole entry, looked up, the tested form may be a part): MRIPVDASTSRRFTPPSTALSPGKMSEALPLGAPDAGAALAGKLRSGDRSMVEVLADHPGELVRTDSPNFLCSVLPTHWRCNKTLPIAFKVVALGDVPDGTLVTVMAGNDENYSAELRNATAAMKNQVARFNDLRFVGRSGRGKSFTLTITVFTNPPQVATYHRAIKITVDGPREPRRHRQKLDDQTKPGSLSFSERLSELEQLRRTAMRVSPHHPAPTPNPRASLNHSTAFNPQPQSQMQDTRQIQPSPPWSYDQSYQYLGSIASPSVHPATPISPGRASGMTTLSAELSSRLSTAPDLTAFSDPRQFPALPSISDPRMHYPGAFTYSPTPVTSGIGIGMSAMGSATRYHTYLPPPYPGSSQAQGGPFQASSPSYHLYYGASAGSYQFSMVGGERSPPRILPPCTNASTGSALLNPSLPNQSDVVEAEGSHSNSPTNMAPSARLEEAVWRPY
Runt-related transcription factor 1 (Homo sapiens) + Core-binding factor subunit beta (Homo sapiens), sequence (Q13951 whole entry, looked up, the tested form may be a part): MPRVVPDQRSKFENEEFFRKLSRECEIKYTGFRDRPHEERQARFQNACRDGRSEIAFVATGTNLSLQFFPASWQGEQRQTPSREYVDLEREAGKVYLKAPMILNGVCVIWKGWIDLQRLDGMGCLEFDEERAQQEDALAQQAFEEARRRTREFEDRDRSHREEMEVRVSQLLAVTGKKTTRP

For this assay, the target named is Runt-related transcription factor 1 (Homo sapiens) + Core-binding factor subunit beta (Homo sapiens) (UniProt Q01196+Q13951). The experiment in a line: inhibitors of RUNX1 Runt–CBFb binding, primary screen, biochemical, FRET, Cerulean-Runt, Venus-CBFb, uHTS (AID 1496).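 Also: 0% = DMSO wells and 100% = excess unlabeled CBFb competitor control.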 The settings on record: Cerulean-Runt/Venus-CBFb FRET ratio 530/480, 1 h; at 20 µM; stronger effect = higher value. The procedure, abridged:
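Assay system: Cerulean-tagged RUNX1 Runt domain (FRET donor) fusion protein / Amount: 100 nM each of Venus-CBFb and Cerulean-Runt domain / Medium: Tris buffer pH 7.5 with salts and BSA / Also added: Venus-CBFb 100 nM / Schedule: 1 h complex formation plus 1 h compound treatment, room temperature / Signal: FRET fluorescence / Read-out: loss of energy transfer signal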
In the case of `O=C(Nc1nnc(CCN2CCCCC2)s1)c1cccc(Cl)c1`, the inhibition was 2.2% (inactive).

Consider `CCN(CC)S(=O)(=O)c1ccc(N2CCOCC2)c(NC(=O)C2COc3ccccc3O2)c1` (stereo not drawn), for which the inhibition is 84.6% (active). Consider `CCCS(=O)(=O)N1CCCC(C(=O)NCc2ccco2)C1` (stereo not drawn), for which the inhibition is 71.8% (active). Next, `O=C1[C@@H]2C(c3cccnc3)=NO[C@@H]2C(=O)N1c1ccc(Cl)cc1Cl`: 9% (inactive).

Take `O=c1cc(CN2CCN(S(=O)(=O)/C=C/c3ccccc3)CC2)c2ccc(O)cc2o1`: the inhibition was 74.1% (active). Next, `COc1cccc2sc(NNC(=O)c3nc4ccccc4s3)nc12`: 32.7% (inactive); `C#CCOCCOCCOCCNc1nc(N2CCN(C(=O)[C@H](CCC(=O)O)n3cc(C(N)CO)nn3)CC2)nc(N2CCN(C(=O)[C@H](CCCCN)n3cc(C(N)[C@H](C)CC)nn3)CC2)n1` (stereo partly drawn): 0.2% (inactive); `COc1ccc(N2CCN(C(=O)CSc3nc4cc(OC)c(OC)cc4cc3C#N)CC2)cc1`: 12.5% (inactive). For the molecule `COC(=O)c1ccc(COc2cc([N+](=O)[O-])cc3cccnc23)cc1`, the inhibition was -0.8% (inactive). With `COc1ccc(C2C(C#N)=C(N)Oc3cc(N)ccc32)cc1OC` (stereo not drawn), the inhibition is 77.7% (active).

`NC(=O)c1c(Nc2nc3c(F)cccc3s2)sc2c1CCCC2`: the inhibition was 117% (active). Next, `CCc1nc(NCCO)c(C#N)c2c1CCCC2`: -0.2% (inactive); `COc1ccc(Br)c2c1C(=O)CC2`: -4% (inactive). Next, `CCOC(=O)c1ccc(N=C2SC(C(=O)NC)CC(=O)N2CCc2ccccc2)cc1` (stereo not drawn): -3% (inactive). Then `NNC(=O)c1oc2nc(-c3ccccc3)cc(-c3ccco3)c2c1N`, with -57.1% (inactive); and `COC(=O)Cc1cc(=O)oc2c(C)c(O)ccc12`, with 19.3% (inactive).

In the case of `CCc1ccnc(NS(=O)(=O)c2ccc3c(c2)OCCO3)c1`, the inhibition was 2.3% (inactive). Next, `COC(=O)Cn1c2ccc(C)cc2c2nc(C)sc21`: 50.7% (active); `Cc1cc(C)c(C#N)c(SCc2[nH]nc3c2C(c2ccccc2)C(C#N)=C(N)O3)n1` (stereo not drawn): -1.5% (inactive). Then `CCOC(=O)c1ccc(NC(=O)c2nc[nH]c2C(=O)NCc2ccccc2)cc1`, with 19.6% (inactive); and `O=[N+]([O-])c1cccc(-c2nnc3c4ccccc4c4ccccc4n23)c1`, with 4.4% (inactive); and `CCN(CC)CCn1c2ccc(Cl)cc2c2nc(C)sc21`, with 0.5% (inactive). Then `COc1cccc(C(=O)c2cc3ccc(O)cc3oc2=O)c1`, with 126% (active).

As to `CN(C)CCCn1c(N)c(C#N)c2nc(C#N)c(C#N)nc21`, the inhibition is 42.7% (inactive).

Regarding `Cc1ccc(S(=O)(=O)Nc2ccc3ncccc3c2)cc1`, the inhibition was -1.3% (inactive). `CCOC(=O)c1c(NC(=O)NC(C)(C)C)sc2c1CCN(C)C2`: the inhibition is 4.1% (inactive). Next, `O=C1CSC(=S)N1/N=C/c1ccc(O)c([N+](=O)[O-])c1`: 26.4% (inactive); `Cc1ccsc1/C=N/NC(=O)Cc1cc(=O)[nH][nH]1`: -1.1% (inactive); `Oc1c(Br)cc(/C=N/NC(=S)NCC2CCCO2)cc1Br` (stereo not drawn): 0.6% (inactive). As to `CCc1nc2sc3c(Cl)ncnc3c2c2c1CCCC2`, the inhibition is -0.7% (inactive).

On to `CC(=O)c1sc(NC(=O)CCCOc2ccccc2C)nc1C`, for which the inhibition was 0.4% (inactive). Next, `Cn1nnc(NC(=S)NC(=O)c2ccccc2)n1`: 10.1% (inactive). Next, `CCOc1ccc(/C=N/NC(=O)CSc2ccccn2)cc1O`: 2.9% (inactive); `Cc1cc(F)ccc1NC(=O)C(C)n1c2ccccc2c2nc(=O)cc(C)n21` (stereo not drawn): 1.5% (inactive); `CNC(=S)NNC(=O)c1ccc(N(C)C)cc1`: 1.6% (inactive). Then `Cc1cccc(N2C(=O)C3C(c4ccccc4)OC4(C(=O)c5ccccc5C4=O)C3C2=O)c1` (stereo not drawn), with 115% (active); and `CC(C)Cn1c(N)c(C(=O)NCc2cccs2)c2nc3ccccc3nc21`, with 16.3% (inactive).

Consider `CCN1CCN(c2nc(Nc3cccc(F)c3)nc(N)c2[N+](=O)[O-])CC1`, for which the inhibition was -0.1% (inactive).

As to `COc1ccc(/C=C2\N=C3CCCN3C2=O)cc1`, the inhibition is 1.1% (inactive). Next, `O=C(Nc1cccc2ncccc12)C(Cl)(Cl)Cl`: -0.7% (inactive); `COc1ccc(S(=O)(=O)Nc2ccc3oc(C)c(C(C)=O)c3c2)cc1`: 0.3% (inactive).

For the molecule `CC(C)Sc1nnc([C@H](Cc2ccccc2)NC(=O)OC(C)(C)C)o1`, the inhibition was 4.8% (inactive). Then `Cc1cc(C(=O)N2CCC(C(=O)O)CC2)c(C(F)(F)F)o1`, with 0% (inactive); and `CCCCN1C(=O)/C(=C/C=C2/C=Cc3ccccc3N2CC)SC1=S`, with 27.9% (inactive); and `Fc1cc(F)c2nc(Nc3nc4c(F)cccc4s3)sc2c1`, with 0.3% (inactive). Regarding `COCC(C)OC(=O)c1c(N)n(CCCN2CCOCC2)c2nc3ccccc3nc12` (stereo not drawn), the inhibition was 67.9% (active). Then `CCOC(=O)C1=C(N)N2C(=O)C(C)SC2=C(C(=O)OCC)C1c1cc(OC)c(OC)c(OC)c1` (stereo not drawn), with -5% (inactive). Then `COc1ccc2[nH]c(=S)cc(C)c2c1`, with 30.9% (inactive). Then `CCN1C(=O)/C(=C2/Sc3ccccc3N2CCCS(=O)(=O)O)SC1=S`, with 44.8% (inactive) and 56.4% (active); and `COc1ccc(OC(C)C(=O)NCCc2nc3ccccc3[nH]2)cc1` (stereo not drawn), with -0.9% (inactive).

For the molecule `N#CC1=C(N)OC2=C(C(=O)CCC2)C1C1CC=CCC1` (stereo not drawn), the inhibition is -0.5% (inactive). For the molecule `Cc1ccc2c(CSc3nncs3)cc(=O)oc2c1`, the inhibition is 3.7% (inactive).

On to `O=C1c2ccccc2S(=O)(=O)N1CC(O)Cn1c2ccccc2c2ccccc21` (stereo not drawn), for which the inhibition is -0.7% (inactive). Next, `COC(=O)c1cc(NC(=O)c2cc(C(C)(C)C)nn2Cc2cccc(C)c2)ccc1N1CCOCC1`: -4% (inactive); `CCOc1ccc2nc(N3CCCN(C(=O)Nc4ccccc4C)CC3)c(C#N)cc2c1`: 29.2% (inactive); `O=C(NCC1CCCO1)c1cc(-c2ccccc2)nc2ccccc12` (stereo not drawn): 1.5% (inactive). Then `Clc1ccc(C[n+]2cc(-c3ccc(Cl)cc3)n3c2CCC3)cc1`, with 0.1% (inactive); and `O=c1c2cc(-c3ccccc3)sc2nc2n1N=C(c1cccs1)CS2`, with -2.4% (inactive). For the molecule `CN(C)S(=O)(=O)c1ccc(Cl)c(NC(=O)COC(=O)CC(NC(N)=O)c2ccc(Cl)cc2)c1` (stereo not drawn), the inhibition is -1.9% (inactive).

Consider `CCC(=O)Nc1c(S(=O)(=O)c2ccccc2)c2nc3ccccc3nc2n1Cc1ccccc1`, for which the inhibition was 78.8% (active). On to `N#CC1=C(N)Oc2c(sc3ccccc23)C1c1ccco1` (stereo not drawn), for which the inhibition is 15.7% (inactive). In the case of `CCCCN1CCNC1=S`, the inhibition is 0.1% (inactive). Take `C=CCNC(=S)NNC(=O)c1cc(Cl)ccc1OC`: the inhibition is 0.2% (inactive).

By inhibition is commonly meant the relative decrease from the control value, in per cent.
